Source: PubChem BioAssay (Broad Institute)
PvdQ acylase: P. aeruginosa PvdQ acylase inhibition | purified PvdQ acylase, fluorescence plate reader | inhibition, % at 10 µM | 0.063% of 340,000 active | AID 488965; in the data active = inhibition above about 30%, passing the limit was not always enough; inconclusive = no clear call, values can overlap the other calls;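 note: 0% = vehicle neutral wells and 100% = reference inhibitor wells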
PDI turbidity: blocks human protein disulfide isomerase activity; PDI insulin aggregation turbidity, A650, 90 min; AID 588391; P07237; inhibition, % at 10 µM; 0.052% of 350,000 active;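 active = mean inhibition across replicates of 30% or more, whatever share of single replicates reach that level; inconclusive = mean inhibition below 30% while every single replicate reaches 30%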
FN deposition inh: fibronectin deposition inhibition; inhibition, % at 12.6 µM; AH1F fibroblasts, Alexa488-fibronectin deposition fluorescence, overnight; 0.086% of 350,000 active; AID 743247;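 active = mean inhibition across replicates of 30% or more, regardless of how many single replicates reach that level; inconclusive = mean under 30% yet at least half of replicates reach 30%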;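 note: positive control wells lacked labelled fibronectin entirely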
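test system = AH1F fibroblasts assembling fluorescent fibronectin matrix | quantity = 10000 AH1F cells per well | buffer or medium = DMEM plus 2% serum, read in PBS | doses = single dose, pinned | incubation = 1 h cell attachment, overnight exposure to compound and label | detection = fluorescence at 485 nm excitation, 525 nm emission | read-out basis = inhibition from reduced deposited-fibronectin fluorescence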
HIV Env fusion: blocks HIV Env-driven cell-cell fusion. HeLa-JRFL Env/CEM21 cell fusion, luciferase. inhibition, % at 12.3 µM. 1.1% of 360,000 active. AID 651610;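 active = mean replicate inhibition score of at least 50 and every replicate individually at or above 50; inconclusive = only one of the two criteria met; inactive = mean below 50 and not all replicates reaching 50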;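 note: 0% = plate neutral controls and 100% = maraviroc near 300 nM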
ERp5 inh: blocks human ERp5 reductase activity on insulin; ERp5 insulin aggregation, absorbance 650 nm, 90 min; AID 651711; inhibition, % at 9.99 µM; 0.05% of 350,000 active;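 active = mean replicate inhibition above about 25%, with every replicate also reaching it, limit read from the data, passing the limit was not always enough; inconclusive = only one of those two criteria met; inactive = neither criterion met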
Target sequence (Q15084 whole entry, looked up): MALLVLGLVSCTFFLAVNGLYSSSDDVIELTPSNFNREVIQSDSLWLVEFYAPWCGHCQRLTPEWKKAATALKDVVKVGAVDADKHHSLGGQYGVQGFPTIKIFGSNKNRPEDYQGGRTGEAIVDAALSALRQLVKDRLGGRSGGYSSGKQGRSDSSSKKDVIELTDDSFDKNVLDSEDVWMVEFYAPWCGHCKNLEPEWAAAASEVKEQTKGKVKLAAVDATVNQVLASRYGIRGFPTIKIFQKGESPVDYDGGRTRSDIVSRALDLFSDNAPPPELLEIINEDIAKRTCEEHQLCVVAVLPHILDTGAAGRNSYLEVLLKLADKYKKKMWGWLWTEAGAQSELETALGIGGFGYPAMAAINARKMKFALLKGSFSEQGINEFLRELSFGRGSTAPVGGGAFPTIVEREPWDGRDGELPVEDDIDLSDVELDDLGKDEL
rRNA inh HTS: inhibits bacterial ribosomal RNA function over humanized ribosomes; 1.6% of 350,000 active; E. coli WT GFP vs humanized-ribosome RFP mutants, fluorescence, 24 h; hits give low values; DMSO median 0, no signal -100; GFP signal change (wild-type ribosome), % (test concentration not listed);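 active = significant combined selectivity score with lowered wild-type GFP, culture density cut under 30%, mutant RFP and density less affected; inactive = any of these conditions unmet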
AID977621: growth inhibition of wild-type GFP E. coli, dose response, H69 mutant RFP, cherry-pick; activity change, negative = inhibition at 50 µM; shares compounds with rRNA inh HTS; E. coli wild-type GFP strain growth, fluorescence, 24 h; 1,900 tested, under 10 active;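 active = Wild-type ribosome reporter drop at least double the humanized mutant ribosome reporter drop, growth loss under a set limit; inconclusive = no clear call, values can overlap the other calls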;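 note: wild-type GFP and H69 mutant RFP strains grown together 50/50 in each well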
AID977628: growth of wild-type and h24-humanized E. coli strains – h24 mutant RFP vs wild-type GFP, cherry-pick, dose response. activity change, negative = inhibition at 50 µM. E. coli WT GFP strain growth, fluorescence, 24 h. shares compounds with rRNA inh HTS. 1,900 tested, under 10 active;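 active = compound lowering the normal-ribosome reporter at least twice as much as the humanized-ribosome reporter, growth loss under a set limit; inconclusive = no clear call, values can overlap the other calls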;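 note: wild-type GFP and h24 humanized RFP strains co-cultured 1 to 1 per well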
* marks the source's active call; other numbers are inactive results; ! = a repeat was not active; [ ] = dose if it differs, or a comment. Hits are enriched below; roughly 2.2% of the tested compounds scored in any of these assays.

Results for CCCC#Cc1cnc2c(c1)C(=O)N([C@H](C)CO)C[C@H](C)[C@H](CN(C)C(=O)Nc1ccccc1F)O2 ?
HIV Env fusion: -10[16.7 µM]; ERp5 inh: 4; rRNA inh HTS: -3

Results for O=C1OC[C@@H]2CCCN2C(=O)[C@@H](CC(=O)N(CCO)Cc2ccccc2)C/C=C\C[C@H]1Cc1ccc(F)cc1 ?
PvdQ acylase: 2; PDI turbidity: -40; FN deposition inh: 19; HIV Env fusion: 3; ERp5 inh: 0; rRNA inh HTS: -21*; AID977621: 0.08; AID977628: -6.7

Results for O=C(CNC(=O)c1ccccc1F)NCCc1ccc(Cl)cc1Cl ?
PvdQ acylase: 9; PDI turbidity: -1; FN deposition inh: 4; HIV Env fusion: 5; ERp5 inh: 1; rRNA inh HTS: 1

Results for COc1ccc(-c2nnc(COc3ccc(Br)cc3C)o2)cc1 ?
PDI turbidity: -11; FN deposition inh: 14; HIV Env fusion: 6; ERp5 inh: 6; rRNA inh HTS: -19*; AID977621: inconclusive; AID977628: inconclusive

Results for COc1ccccc1NC(=O)N[C@@H]1CC[C@@H](CCNC(=O)Cc2ccccn2)O[C@H]1CO ?
FN deposition inh: -3; HIV Env fusion: -2[16.7 µM]; ERp5 inh: 3; rRNA inh HTS: -3

Results for Cc1ccc(-n2c(SCC(N)=O)nnc2-c2cnccn2)cc1 ?
PDI turbidity: -2; FN deposition inh: 3; HIV Env fusion: -4; ERp5 inh: 2; rRNA inh HTS: -25*; AID977621: -2.2; AID977628: inconclusive

What do the screens show for `COCC#Cc1ccc2c(c1)O[C@H](CN(C)C(=O)c1ccccc1)[C@@H](C)CN([C@H](C)CO)S2(=O)=O`?
FN deposition inh: -4; HIV Env fusion: -38; ERp5 inh: -10; rRNA inh HTS: -19*!; AID977621: -7.6; AID977628: -12

What do the screens show for `CCOc1cccc(-c2cc(-c3n[nH]c(=S)n3CC)c3ccccc3n2)c1`?
PvdQ acylase: 8; PDI turbidity: -3; ERp5 inh: 3; rRNA inh HTS: -37*; AID977621: -17; AID977628: inconclusive

How did COCCCNC(=O)c1ccc(-c2nc3ccccc3nc2-c2ccccc2)cc1 do in these assays?
PDI turbidity: -14; FN deposition inh: -3; HIV Env fusion: 5; ERp5 inh: -3; rRNA inh HTS: -32*; AID977621: 0.2; AID977628: -3.1

Results for O=C(NCc1ccco1)c1ccc2ccccc2n1 ?
PvdQ acylase: -4; PDI turbidity: 0; FN deposition inh: 1; HIV Env fusion: -10; ERp5 inh: -3; rRNA inh HTS: -14*; AID977621: -15; AID977628: inconclusive

How did Cn1cccc1C(=O)OCC(=O)NCCCc1ccccc1 do in these assays?
PvdQ acylase: -18; PDI turbidity: 0; FN deposition inh: -4; HIV Env fusion: 15; ERp5 inh: -9; rRNA inh HTS: -7

What do the screens show for `CCC(=O)N1[C@H](CO)[C@@H](c2ccccc2)C12CN(Cc1cc(F)ccc1F)C2`?
ERp5 inh: -1; rRNA inh HTS: -1

What do the screens show for `O=C(COC(=O)[C@@H]1CCCN1S(=O)(=O)c1ccccc1F)c1ccccc1`?
PvdQ acylase: -9; PDI turbidity: 0; FN deposition inh: 4; HIV Env fusion: 6; ERp5 inh: 2; rRNA inh HTS: -16*; AID977621: -6.6; AID977628: inconclusive

Results for CCC(=O)N1CC2(CN[C@H](CO)c3c2c2ccc(OC)cc2n3C)C1 ?
rRNA inh HTS: 2

How did CCOC(=O)N1CCN(S(=O)(=O)c2cc(OCC(=O)NC3CCCCC3)c(C)cc2Cl)CC1 do in these assays?
PvdQ acylase: -16; PDI turbidity: 0; FN deposition inh: -31; HIV Env fusion: -69
